This sample holds only a part of the variants without activity.

B1: tRNA (parent)
chain: GUUCCGUUGGCGUAAUGGUAACGCGUCUCCCUCCUAAGGAGAAGACUGCGGGUUCGAGUCCCGUACGGAACG

The series covers variants of B1. Briefly: yeast fitness relative to wild type (ratio to wild type); higher = fitter; tRNA-Arg(CCU), competitive growth, 37 C, YPD. A digest of the protocol: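 Changes in genotype frequencies gave Darwinian fitness relative to wild type. Frequencies were read by 100-nucleotide paired-end sequencing of gene amplicons before and after pooled Saccharomyces cerevisiae strains, carrying tRNA-Arg(CCU) gene variants at the native locus, were competed in YPD at 37°C for 24 hours in six replicates. A genotype was kept only with ≥ 100 starting reads, and estimates < 0.5 were set to 0.5.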
For C29A A70C, the yeast fitness was 0.635.

G52A C66G G68C: the yeast fitness was 0.65.

Turning to A20C C24G C33G, the yeast fitness is ≤ 0.5.

Regarding U32A C33U G52A, the yeast fitness was determined as 0.597.

For the variant G6C G58C, the yeast fitness worked out at 1.01.

With C5G U7C U54A C61U, the yeast fitness was determined as 0.557.

As to C29A U47C G50C A57C, the yeast fitness was 0.582.

Regarding G41A C62A, the yeast fitness turned out to be 0.777.

With G41A U59G A69C, the yeast fitness was ≤ 0.5.

Regarding C24G A40G A43G, the yeast fitness is ≤ 0.5.

Take C27G U59G: the yeast fitness stood at 0.641.

For C4A G25U A65C, the yeast fitness is ≤ 0.5.

C11G U16A U28C C29U G39A U59G G67U: the yeast fitness was ≤ 0.5.

Consider U16A A43U C62G C66A A69C, for which the yeast fitness was ≤ 0.5.

Take G6C A37C G67C: the yeast fitness is ≤ 0.5.

C27A A42U: the yeast fitness turned out to be 0.702.

Regarding U8A G25A U26A A42C, the yeast fitness was ≤ 0.5.

A15C A36G G39C C55U C66U: the yeast fitness is ≤ 0.5.

As to U53C U64C, the yeast fitness came to 0.817.

A15C C27A G58A A70U: the yeast fitness stood at 0.525.

For the variant G23A A57C C62G, the yeast fitness worked out at 0.625.

In the case of U7A C34U C66G, the yeast fitness was ≤ 0.5.

Take C46A C62U: the yeast fitness is 1.02.

On to C4A A42U, for which the yeast fitness worked out at 0.716.

In the case of G23C U47G, the yeast fitness came out at 0.626.

As for G9A A40C A69U, the yeast fitness was 0.722.

Turning to C31G U32G A37U A65U, the yeast fitness was ≤ 0.5.

C11A G38C: the yeast fitness is 0.586.

U3G C11U G17A U19C A20U A42C A65C A69U: the yeast fitness was ≤ 0.5.

On to U3C A14C A21G C22U A37U C49A C60G, for which the yeast fitness was ≤ 0.5.

On to C5G C22A U26C C33G, for which the yeast fitness worked out at 0.564.

Consider G25A A45U U54C G58C, for which the yeast fitness came out at 0.596.

Regarding C5A G18A G52C, the yeast fitness is ≤ 0.5.

Turning to U7A G9C G17C C61U C62G A65C, the yeast fitness is ≤ 0.5.

With G18C C24A A57C C66U A69C, the yeast fitness is ≤ 0.5.

For the variant C5A C22U C49U G50C, the yeast fitness is ≤ 0.5.

As for U3C C27A C62U, the yeast fitness is 0.526.

Regarding G12C A20C G50A C60U, the yeast fitness came out at 0.56.

For G67U A69G, the yeast fitness turned out to be 1.05.

In the case of G25A G52A, the yeast fitness was determined as 0.572.

On to G10A C33A U35C C60A, for which the yeast fitness was ≤ 0.5.

With C11G C29U G52A, the yeast fitness is ≤ 0.5.

Consider G10C C49G, for which the yeast fitness was found to be 0.619.

Turning to G10A A21G C29A, the yeast fitness turned out to be 0.519.

In the case of G39A G58A A69C, the yeast fitness came out at 0.592.

Consider C5A A15G G25A, for which the yeast fitness stood at 0.583.

In the case of U2G C34U A36C, the yeast fitness is ≤ 0.5.

In the case of C11A A36G A69C, the yeast fitness is 0.562.

For the variant A15C G17A A42U, the yeast fitness is ≤ 0.5.

For the variant G39C C60G G67C, the yeast fitness is ≤ 0.5.

Turning to U8A C11U G25C G39C A45U, the yeast fitness was ≤ 0.5.

Regarding U2G G38C, the yeast fitness is 0.606.

On to G18A A57U G58C, for which the yeast fitness is ≤ 0.5.

Turning to G18A A21C G39A C55U C60G A69U, the yeast fitness was 0.523.

On to C5A C11G G41C, for which the yeast fitness was 0.561.

A14U A57U C60A: the yeast fitness was ≤ 0.5.

U13C G51C C66A: the yeast fitness was ≤ 0.5.

Take G9C C34G U47C C49U: the yeast fitness was ≤ 0.5.

On to A40U C62U, for which the yeast fitness turned out to be 0.87.

C5A G38A: the yeast fitness turned out to be 0.664.

Turning to C34A A42U U54A A57U, the yeast fitness was determined as 0.511.

With U7C U13A C24U G51A U59A A65C, the yeast fitness came to 0.642.

For A20C C27U A37C A42G, the yeast fitness was 0.688.

With C62U C66G A70G, the yeast fitness was found to be 0.574.

Consider A15G G17C C33A C46A G52A G63C, for which the yeast fitness was ≤ 0.5.

For A45G C55A G56A G67A, the yeast fitness is ≤ 0.5.

Turning to A21U G52C A57G C61U, the yeast fitness was ≤ 0.5.

In the case of U16G C22U G25A, the yeast fitness is ≤ 0.5.

A14C C49U: the yeast fitness is 0.715.

With U16A G44A, the yeast fitness is 0.999.

Turning to U13G U28C, the yeast fitness came out at 0.867.

Regarding G10A C11A C29A C66U, the yeast fitness is ≤ 0.5.

Regarding C49A C55G, the yeast fitness was ≤ 0.5.

Consider U3A G17C A20C U28A C46A C61A, for which the yeast fitness is ≤ 0.5.

On to A42U C61U A70C, for which the yeast fitness is 0.709.

As for G6A G10A C30U C60G, the yeast fitness is ≤ 0.5.

As to U2G C11U G23A C46U U54A, the yeast fitness was ≤ 0.5.

For the variant A21C U26C A57U, the yeast fitness was ≤ 0.5.

Turning to G25C C27G C46G C55A, the yeast fitness was ≤ 0.5.

For the variant C4G C5G C31A U35C, the yeast fitness was ≤ 0.5.

Regarding C11G C33G, the yeast fitness was ≤ 0.5.

U32A A69C: the yeast fitness amounted to 0.882.

G50C G56A: the yeast fitness is 0.635.

In the case of C5G U16A, the yeast fitness turned out to be 0.959.

For the variant U19G G50U G58A C66U, the yeast fitness stood at 0.541.

In the case of G17A C34A A57U, the yeast fitness was ≤ 0.5.

In the case of G6A U7G U26C G52A C55U, the yeast fitness is ≤ 0.5.

Turning to U26A C27A U28A C34U, the yeast fitness was ≤ 0.5.

Regarding U35C C46U A69U, the yeast fitness is 0.832.

For A14U C49G A57U, the yeast fitness was ≤ 0.5.

On to C4G U53A A65C, for which the yeast fitness was ≤ 0.5.

Take U32C G38C G68C: the yeast fitness is ≤ 0.5.

For U8A C31A C33G, the yeast fitness was determined as 0.542.

For the variant C22U U32C G48C A57G G68C, the yeast fitness is ≤ 0.5.

Regarding C4G A21G A45U C49U A70C, the yeast fitness is ≤ 0.5.

As to U26A C27U A65G, the yeast fitness is 1.

C30A U53C: the yeast fitness came out at 0.82.

Take G23A A40G C46G: the yeast fitness is ≤ 0.5.

In the case of U28C C34G A40G A43G C46G G52A C55U, the yeast fitness was determined as 0.613.

Regarding A43U U64C, the yeast fitness was determined as 1.02.

For A14U C27A C33U U47C C49U G51A, the yeast fitness was ≤ 0.5.

Take A20C C62A G68C: the yeast fitness was ≤ 0.5.

On to U19C C24U C31G U35A C61A A69C, for which the yeast fitness was ≤ 0.5.

Take U16G U47A U54A A57U U64A A69U: the yeast fitness was found to be 0.678.

For the variant G10A G12C C31U, the yeast fitness came to 0.62.

As to U59C C61A C66A, the yeast fitness was ≤ 0.5.

For G9C U26C C61A G67A, the yeast fitness is ≤ 0.5.

Take G23C A36U G51C: the yeast fitness is ≤ 0.5.

For A15C U16C A43U A70G, the yeast fitness was 0.532.

For C27G C31U A57G, the yeast fitness was 0.562.

As for C34A A57U G67C, the yeast fitness turned out to be 0.605.

Take U26C A42U A69C: the yeast fitness stood at 0.669.

Take C4G C5U C27G C34A: the yeast fitness is ≤ 0.5.

Regarding G38A A65C, the yeast fitness is 0.707.

A15U A43U A65C: the yeast fitness came out at 0.569.

In the case of C11A U16C A21G C55A, the yeast fitness was ≤ 0.5.

With C24U U59C A69C, the yeast fitness came to 0.618.

For G17C A69C, the yeast fitness was found to be 0.658.

Regarding C24G C49G A70U, the yeast fitness is ≤ 0.5.

For the variant U54C C55A, the yeast fitness turned out to be 0.635.

On to G18A A43C C66G, for which the yeast fitness amounted to 0.505.

Take C31G C34U A40C C60A C61A G63A: the yeast fitness is ≤ 0.5.

Regarding U2A G48A A57U A65U C66A, the yeast fitness was ≤ 0.5.

In the case of U2G A37C G41A C49U C60G, the yeast fitness is 0.51.

In the case of C27G G41A G67A, the yeast fitness came to 0.789.

U19G C22U A37G C66U A69U: the yeast fitness was 0.61.

For the variant C5U C62U A65C, the yeast fitness came to 0.739.

With C4G C34G G67A, the yeast fitness was ≤ 0.5.

Consider G12A C24G U35A A36G A40C G67A, for which the yeast fitness was ≤ 0.5.

Consider U19G C22G C34U C61G, for which the yeast fitness was ≤ 0.5.

In the case of A42U A57G, the yeast fitness stood at 0.905.

On to C5A C11U A14U C27U A36U A43G C46U, for which the yeast fitness is ≤ 0.5.

As for U26A C31U G48A A65G, the yeast fitness stood at 0.683.

With U2A C11G A21G A65U, the yeast fitness was ≤ 0.5.

U2G G9C A65C G68A: the yeast fitness is ≤ 0.5.

For U7G C11G C34U G41A C46U, the yeast fitness was ≤ 0.5.

G48A C62U A70U: the yeast fitness came to 0.824.

C5G A14C G18A A43G A45C C46U: the yeast fitness worked out at 0.579.

In the case of C5A A14G C22G A37U, the yeast fitness amounted to 0.683.

As to U7A C61U, the yeast fitness was 0.66.

Consider G18A G44A, for which the yeast fitness stood at 0.637.

On to C27U C34G C60A, for which the yeast fitness was ≤ 0.5.

In the case of G18C G51C C61G A70C, the yeast fitness is ≤ 0.5.

Turning to G18C A57G, the yeast fitness turned out to be 0.715.

Take G10A A57C U59C: the yeast fitness was ≤ 0.5.

As to C4G C24U U32C C49A A57U C66U G68C, the yeast fitness was ≤ 0.5.

In the case of C27A A37C C55G, the yeast fitness was ≤ 0.5.

Consider A15C G48A A57G, for which the yeast fitness was 0.536.

Consider U2A C4U A69U, for which the yeast fitness is 0.787.

For C4U C22G C33A A36C A43G C55G, the yeast fitness was 0.742.

Turning to C5A G12A A37G A43C C55G G68A, the yeast fitness was ≤ 0.5.

As for U59G A65U, the yeast fitness came out at 0.917.

For U13C C31U A70C, the yeast fitness was determined as 0.756.

As for C5U C22U C33U A70C, the yeast fitness is ≤ 0.5.

Regarding A15C C29A C66U, the yeast fitness was ≤ 0.5.

Turning to U13A C27G, the yeast fitness was 0.621.

Regarding C22A C24U, the yeast fitness came out at 0.74.

As to G10C C33A A45C, the yeast fitness was 0.551.

Turning to C4A C30U A57G A65U, the yeast fitness was ≤ 0.5.

Turning to U47G A69C, the yeast fitness was found to be 0.69.

Take U16A G50C A65G: the yeast fitness is ≤ 0.5.

Take U2G G56A: the yeast fitness was 0.896.

For C11G A15C A45C, the yeast fitness was ≤ 0.5.

For G48A C55U A57G G68C, the yeast fitness is ≤ 0.5.

In the case of U32G C55A A57G, the yeast fitness is ≤ 0.5.

For A42C A45U C46U, the yeast fitness turned out to be 0.861.

Consider C31G U47C, for which the yeast fitness is 0.952.
